From ChEMBL document CHEMBL4321805, “A Conformational Restriction Strategy for the Identification of a Highly Selective Pyrimido-pyrrolo-oxazine mTOR Inhibitor” (J Med Chem, 2019) come the findings set out here.

The structures appear in SMILES notation.

In one data set the target is mTORC2 (Homo sapiens, UniProt P42345). The data set is described as follows: Inhibition of mTORC2 in human A2058 cells assessed as reduction in PKB phosphorylation at S473 residues incubated for 1 hr by Western blot analysis. The format is cell-based. The essentials: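 In-cell Western assay. A2058 cells (2 × 10^4/well) grown 24 h at 37 °C, 5% CO2, then exposed 1 h to inhibitor or DMSO. Cells fixed in 4% PFA, blocked, and stained for the phospho-protein with α-tubulin as internal standard; infrared fluorescence read-out. Signals normalized to tubulin and to DMSO controls to derive IC50.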

The target in data set [1] is Phosphatidylinositol 4,5-bisphosphate 3-kinase catalytic subunit alpha isoform (Homo sapiens, UniProt P42336). Put plainly: Binding affinity to human wild-type partial length PI3Kalpha (R108 to N1068 residues) expressed in mammalian expression system by kinome scan assay. The procedure, abridged:
(§1)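 DNA-tagged kinases competed against immobilized ligand with an 11-point 3-fold serial dilution starting from 30 μM. Kinase bound measured by qPCR of the DNA tags. Kd from standard dose–response curves with the Hill equation (Hill slope −1); mean of duplicate experiments.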

Data set [2] concerns the target T1, Phosphatidylinositol 4,5-bisphosphate 3-kinase catalytic subunit delta isoform (Homo sapiens, UniProt O00329).
T1 sequence (O00329 whole entry): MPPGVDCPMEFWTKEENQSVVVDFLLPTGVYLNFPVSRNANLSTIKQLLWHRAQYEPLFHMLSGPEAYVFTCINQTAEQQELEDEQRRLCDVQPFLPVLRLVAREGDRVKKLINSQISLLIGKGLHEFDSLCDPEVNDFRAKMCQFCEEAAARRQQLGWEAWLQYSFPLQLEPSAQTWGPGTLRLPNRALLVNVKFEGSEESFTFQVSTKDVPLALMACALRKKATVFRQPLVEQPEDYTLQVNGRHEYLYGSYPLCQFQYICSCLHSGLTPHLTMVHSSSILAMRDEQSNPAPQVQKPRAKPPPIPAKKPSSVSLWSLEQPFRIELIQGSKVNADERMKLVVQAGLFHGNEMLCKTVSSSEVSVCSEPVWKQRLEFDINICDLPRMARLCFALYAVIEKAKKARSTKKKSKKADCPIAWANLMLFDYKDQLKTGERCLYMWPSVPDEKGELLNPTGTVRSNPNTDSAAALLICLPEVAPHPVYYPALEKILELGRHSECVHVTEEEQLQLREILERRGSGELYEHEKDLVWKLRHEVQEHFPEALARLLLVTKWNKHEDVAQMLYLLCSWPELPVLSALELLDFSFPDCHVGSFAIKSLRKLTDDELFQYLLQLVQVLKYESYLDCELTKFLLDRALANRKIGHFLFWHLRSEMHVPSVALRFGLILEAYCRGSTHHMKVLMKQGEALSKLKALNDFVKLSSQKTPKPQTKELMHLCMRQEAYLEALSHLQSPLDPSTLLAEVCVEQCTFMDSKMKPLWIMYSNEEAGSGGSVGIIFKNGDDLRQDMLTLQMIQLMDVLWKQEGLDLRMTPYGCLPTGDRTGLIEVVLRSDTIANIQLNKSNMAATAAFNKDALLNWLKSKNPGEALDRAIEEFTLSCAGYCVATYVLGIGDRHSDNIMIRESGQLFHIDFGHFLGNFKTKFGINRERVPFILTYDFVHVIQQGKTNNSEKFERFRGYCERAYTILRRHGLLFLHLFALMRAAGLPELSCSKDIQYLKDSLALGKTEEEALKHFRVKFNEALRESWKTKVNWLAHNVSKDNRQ
Put plainly: Binding affinity to human wild-type partial length PI3Kdelta (R108 to Q1044 residues) expressed in mammalian expression system by kinome scan assay. The procedure, abridged:
as §1

Data set [3] addresses PI3-kinase p110-alpha/p85-alpha (Homo sapiens, UniProt P42336). Put plainly: Inhibition of alexa fluor 647-labeled kinase tracer 314 binding to recombinant human full-length N-terminal His6-tagged p110alpha/p85alpha expressed in baculovirus expression system by TR-FRET assay. (Time-resolved FRET reads energy transfer from a long-lived donor to a nearby acceptor.)
The next data set addresses T2, CYP1A2 (Homo sapiens, UniProt P05177).
T2 sequence (P05177 whole entry): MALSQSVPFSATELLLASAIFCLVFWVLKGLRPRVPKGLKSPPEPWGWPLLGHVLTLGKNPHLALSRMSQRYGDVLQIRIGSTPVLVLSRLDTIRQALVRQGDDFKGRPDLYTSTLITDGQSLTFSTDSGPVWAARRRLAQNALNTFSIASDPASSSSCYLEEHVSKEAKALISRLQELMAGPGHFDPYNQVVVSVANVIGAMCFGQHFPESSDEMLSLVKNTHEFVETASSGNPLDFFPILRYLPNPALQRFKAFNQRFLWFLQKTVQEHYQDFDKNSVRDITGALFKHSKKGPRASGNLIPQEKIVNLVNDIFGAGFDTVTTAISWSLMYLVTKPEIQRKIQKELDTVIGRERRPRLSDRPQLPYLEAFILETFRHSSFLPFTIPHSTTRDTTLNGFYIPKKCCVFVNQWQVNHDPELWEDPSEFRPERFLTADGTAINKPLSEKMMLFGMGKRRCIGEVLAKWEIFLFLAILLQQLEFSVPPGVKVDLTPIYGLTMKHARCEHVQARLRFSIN
Put plainly: Substrate activity at recombinant human CYP1A2 expressed in baculovirus infected insect cells assessed as parent compound remaining at 1 uM incubated for 60 mins in presence of NADP+-regenerating system by LC-MS analysis. It is filed as ADME. As to conditions: read-out: Stability. The essentials:
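Baculovirus/insect-cell Supersomes, each expressing a single human CYP, at 25 pmol/mL. Compound at 1 μM (0.25% DMSO), 37 °C, 60 min. Reactions run with a NADP+-regenerating cofactor mix or, as negative control, without cofactors and glucose-6-phosphate dehydrogenase. Stopped with ACN containing internal standard. Duplicates; % remaining from absolute amounts.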

For another data set, the species on record is Homo sapiens. The data set is described as follows: Selectivity ratio of Kd for binding affinity to human wild-type partial length PI3Kalpha (R108 to N1068 residues) expressed in mammalian expression system to Kd for binding affinity to wild-type human partial length mTOR (L1382 to W2549 residues) expressed in mammalian expression system. The procedure, abridged:
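Ratio of Kd values from the DNA-tagged kinase competition binding assay (qPCR read-out, 11-point 3-fold dilution from 30 μM, Hill fit with slope −1, duplicates): PI3Kα Kd divided by mTOR Kd.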

Data set [4] deals with Serine/threonine-protein kinase mTOR (Homo sapiens, UniProt P42345). The data set is described as follows: Inhibition of alexa fluor 647-labeled kinase tracer 314 binding to recombinant human N-terminal GST-fused mTOR (1360 to 2549 residues) expressed in baculovirus expression system by TR-FRET assay. The procedure, abridged: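 LanthaScreen TR-FRET tracer displacement. GST-fused truncated mTOR (aa 1360–2549) detected with Eu-anti-GST antibody (2 nM). […] Buffer: 50 mM HEPES, 5 mM MgCl2, 1 mM EGTA, 0.01% Pluronic F-127. Ki derived from displacement.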

Data set [5] addresses Phosphatidylinositol 3-kinase catalytic subunit type 3 (Homo sapiens, UniProt Q8NEB9). Put plainly: Binding affinity to human wild-type partial length VPS34 (S282 to H879 residues) expressed in mammalian expression system by kinome scan assay. The essentials:
as §1

Phosphatidylinositol 3-kinase catalytic subunit type 3, sequence (Q8NEB9 whole entry, the tested form may be a part): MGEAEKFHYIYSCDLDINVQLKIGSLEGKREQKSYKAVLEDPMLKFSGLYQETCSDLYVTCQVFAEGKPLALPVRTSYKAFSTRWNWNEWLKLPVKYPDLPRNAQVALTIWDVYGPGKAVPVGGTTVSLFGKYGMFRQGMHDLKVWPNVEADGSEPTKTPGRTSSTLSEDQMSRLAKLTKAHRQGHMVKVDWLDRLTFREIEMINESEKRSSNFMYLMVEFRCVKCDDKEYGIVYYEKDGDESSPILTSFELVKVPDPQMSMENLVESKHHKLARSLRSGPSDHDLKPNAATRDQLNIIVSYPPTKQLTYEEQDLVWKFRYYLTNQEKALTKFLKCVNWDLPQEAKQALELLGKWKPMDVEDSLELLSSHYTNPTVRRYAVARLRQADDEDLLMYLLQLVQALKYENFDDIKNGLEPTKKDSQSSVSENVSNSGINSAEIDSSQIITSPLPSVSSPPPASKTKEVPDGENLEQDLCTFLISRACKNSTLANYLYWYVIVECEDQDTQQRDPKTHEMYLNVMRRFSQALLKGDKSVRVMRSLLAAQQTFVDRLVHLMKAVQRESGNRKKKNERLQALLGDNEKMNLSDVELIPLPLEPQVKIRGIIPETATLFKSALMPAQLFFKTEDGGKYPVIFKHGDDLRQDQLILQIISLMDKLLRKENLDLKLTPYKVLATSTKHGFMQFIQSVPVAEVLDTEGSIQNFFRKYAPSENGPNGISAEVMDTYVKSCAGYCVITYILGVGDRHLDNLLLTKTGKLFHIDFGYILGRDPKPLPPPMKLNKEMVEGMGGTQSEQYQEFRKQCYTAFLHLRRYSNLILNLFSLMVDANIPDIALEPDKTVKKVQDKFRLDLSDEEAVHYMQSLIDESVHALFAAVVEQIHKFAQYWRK
PI3-kinase p110-alpha/p85-alpha, sequence (P27986 whole entry): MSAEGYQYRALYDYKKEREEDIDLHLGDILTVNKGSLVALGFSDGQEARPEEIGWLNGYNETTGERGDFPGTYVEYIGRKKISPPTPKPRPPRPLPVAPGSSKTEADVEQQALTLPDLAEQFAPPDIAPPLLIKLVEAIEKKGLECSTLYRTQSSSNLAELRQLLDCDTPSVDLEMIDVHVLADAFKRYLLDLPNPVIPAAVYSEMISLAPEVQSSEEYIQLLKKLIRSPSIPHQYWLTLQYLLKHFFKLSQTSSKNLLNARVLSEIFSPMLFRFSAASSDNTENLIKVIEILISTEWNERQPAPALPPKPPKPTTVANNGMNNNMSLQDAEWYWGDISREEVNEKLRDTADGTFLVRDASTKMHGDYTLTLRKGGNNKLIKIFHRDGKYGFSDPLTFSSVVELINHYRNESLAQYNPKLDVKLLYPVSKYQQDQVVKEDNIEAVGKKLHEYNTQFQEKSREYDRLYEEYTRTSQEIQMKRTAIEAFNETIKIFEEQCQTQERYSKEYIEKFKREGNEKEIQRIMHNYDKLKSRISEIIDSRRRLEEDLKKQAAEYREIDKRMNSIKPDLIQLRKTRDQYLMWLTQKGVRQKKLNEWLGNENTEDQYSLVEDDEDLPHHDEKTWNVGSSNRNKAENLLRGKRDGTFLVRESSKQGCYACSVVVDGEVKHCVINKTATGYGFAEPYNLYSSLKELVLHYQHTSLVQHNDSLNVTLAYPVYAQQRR
PI3-kinase p110-alpha/p85-alpha, sequence (P42336 whole entry): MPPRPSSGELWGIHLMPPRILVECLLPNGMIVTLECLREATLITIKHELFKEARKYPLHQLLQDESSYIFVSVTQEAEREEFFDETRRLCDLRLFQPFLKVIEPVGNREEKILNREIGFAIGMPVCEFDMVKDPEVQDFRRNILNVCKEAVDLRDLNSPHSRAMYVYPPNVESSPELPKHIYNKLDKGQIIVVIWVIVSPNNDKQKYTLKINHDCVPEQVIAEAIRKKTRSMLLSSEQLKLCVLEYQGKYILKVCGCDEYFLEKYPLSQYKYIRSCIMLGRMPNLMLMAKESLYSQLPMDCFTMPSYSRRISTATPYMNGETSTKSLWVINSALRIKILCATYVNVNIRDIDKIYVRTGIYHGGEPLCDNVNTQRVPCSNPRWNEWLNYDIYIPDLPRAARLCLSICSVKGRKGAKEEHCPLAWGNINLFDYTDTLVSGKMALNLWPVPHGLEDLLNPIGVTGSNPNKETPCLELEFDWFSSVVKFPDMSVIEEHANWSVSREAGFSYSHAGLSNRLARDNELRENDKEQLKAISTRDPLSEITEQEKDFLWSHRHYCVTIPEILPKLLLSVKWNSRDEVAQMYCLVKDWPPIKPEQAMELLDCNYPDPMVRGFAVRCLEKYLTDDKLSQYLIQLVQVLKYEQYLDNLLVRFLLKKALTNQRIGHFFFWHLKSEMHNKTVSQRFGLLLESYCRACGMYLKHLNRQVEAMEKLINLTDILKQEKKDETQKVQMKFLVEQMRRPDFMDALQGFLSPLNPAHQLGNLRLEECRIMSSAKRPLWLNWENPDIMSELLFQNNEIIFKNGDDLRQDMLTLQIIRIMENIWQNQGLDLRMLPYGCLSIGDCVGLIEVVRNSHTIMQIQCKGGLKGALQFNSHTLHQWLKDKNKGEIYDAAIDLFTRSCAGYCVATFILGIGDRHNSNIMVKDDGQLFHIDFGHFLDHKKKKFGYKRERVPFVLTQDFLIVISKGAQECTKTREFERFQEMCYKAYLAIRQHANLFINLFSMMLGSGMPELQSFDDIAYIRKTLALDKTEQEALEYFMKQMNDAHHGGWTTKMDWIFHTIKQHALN
Phosphatidylinositol 4,5-bisphosphate 3-kinase catalytic subunit alpha isoform, sequence (P42336 whole entry, the tested form may be a part, canonical isoform): as the sequence (P42336 whole entry) above

`C[C@@H]1COCCN1c1nc(-c2cnc(N)nc2)nc2c1C[C@@H]1COCCN21`: at mTORC2, the IC50 turned out to be 77 nM. The dissociation constant (Kd) in data set [1] was 120 nM; in data set [2], 1.9 µM; in data set [5], 980 nM. Moreover, the inhibition constant Ki in data set [3] turned out to be 536 nM; in data set [4], 2.5 nM. For the same molecule, on CYP1A2, the remaining at 1 h, 1 µM turned out to be 73%. In addition, the Selectivity ratio in the data set listed under Homo sapiens was found to be 8.6.

Take `C[C@@H]1COCCN1c1nc(-c2cnc(N)cn2)nc2c1C[C@@H]1COCCN21`: the IC50 at mTORC2 turned out to be 94 nM. Besides, the Kd stood at 1600 nM in data set [1], 12 µM in data set [2] and 3200 nM in data set [5]. Moreover, the results for the inhibitory constant (Ki) in data set [3] and in data set [4] were 1690 nM and 8 nM, respectively. The remaining at 1 h, 1 µM on CYP1A2 stood at 92%. Further, in the data set listed under Homo sapiens, the Selectivity ratio was determined as 457.

Regarding `C[C@@H]1COCCN1c1nc(-c2ccc(N)nc2)nc2c1C[C@@H]1COCCN21`, the half-inhibitory concentration (IC50) at mTORC2 came to 133 nM. Further, the dissociation constant (Kd) in data set [1] stood at 610 nM; in data set [2] it was 6.2 µM; in data set [5], 2100 nM. Further, the Ki in data set [3] was 2150 nM; in data set [4], 13 nM. In the data set listed under Homo sapiens, the Selectivity ratio was found to be 17.9.

One may read the IC50 as the concentration needed to halve the response being measured. A word on the Kd: it is a measure of binding affinity in units of concentration. The low end stands for tighter binding, the high end for weaker binding. In general, Ki refers to the dissociation constant of the complex between target and ligand, obtained from inhibition or displacement.
